According to ChEMBL document CHEMBL1138738, “Synthesis, in vitro pharmacology, structure-activity relationships, and pharmacokinetics of 3-alkoxy-2-amino-6-fluorobicyclo[3.1.0]hexane-2,6-dicarboxylic acid derivatives as potent and selective group II metabotropic glutamate receptor antagonists” (J Med Chem, 2004):
One block for each compound: values may come before it.

What was measured:
[1] = target: T1, Metabotropic glutamate receptor 2 (Rattus norvegicus, UniProt P31421); test: Binding affinity towards metabotropic glutamate receptor 2 of rat expressed in CHO cells was determined by using [3H]MGS-0008; format: cell-based
T1 sequence (P31421 whole entry): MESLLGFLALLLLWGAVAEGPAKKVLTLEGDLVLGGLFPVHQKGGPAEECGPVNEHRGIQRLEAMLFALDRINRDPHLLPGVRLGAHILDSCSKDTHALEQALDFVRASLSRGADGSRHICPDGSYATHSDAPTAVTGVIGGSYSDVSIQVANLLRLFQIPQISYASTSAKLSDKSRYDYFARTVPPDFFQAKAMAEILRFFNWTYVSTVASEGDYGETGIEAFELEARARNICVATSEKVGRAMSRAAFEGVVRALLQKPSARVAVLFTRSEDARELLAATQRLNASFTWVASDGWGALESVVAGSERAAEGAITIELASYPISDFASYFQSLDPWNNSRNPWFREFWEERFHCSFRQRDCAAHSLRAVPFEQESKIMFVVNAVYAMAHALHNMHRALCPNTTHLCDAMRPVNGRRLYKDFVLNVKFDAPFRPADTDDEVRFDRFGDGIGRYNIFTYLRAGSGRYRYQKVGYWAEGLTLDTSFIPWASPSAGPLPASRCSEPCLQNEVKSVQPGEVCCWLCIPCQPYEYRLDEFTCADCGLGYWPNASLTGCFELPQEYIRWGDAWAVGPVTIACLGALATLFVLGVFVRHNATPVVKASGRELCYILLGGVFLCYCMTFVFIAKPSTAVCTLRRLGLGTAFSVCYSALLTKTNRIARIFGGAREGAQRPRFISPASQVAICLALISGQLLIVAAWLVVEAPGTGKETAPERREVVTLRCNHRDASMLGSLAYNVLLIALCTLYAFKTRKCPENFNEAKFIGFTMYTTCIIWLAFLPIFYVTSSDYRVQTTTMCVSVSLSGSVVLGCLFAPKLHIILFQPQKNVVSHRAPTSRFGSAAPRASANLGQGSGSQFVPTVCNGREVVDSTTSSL

[2] = Half-life in rat upon oral dose of 30 mg/kg; format: ADME, organism-based; set-up: dose 30 mg/kg, route oral; details: in vivo
Method in brief: (§1)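 Fasted rats were dosed orally at 3, 10 or 30 mg/kg. Plasma concentration-time profiles were measured by LC/ESI-MS/MS. Cmax, Tmax, elimination half-life and AUCinf were derived per dose group and reported as mean ± deviation.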

[3] = target: T1, Metabotropic glutamate receptor 2; test: Effective concentration for agonistic activity towards metabotropic glutamate receptor 2 of rat expressed in CHO cells; format: functional, cell-based
[4] = Concentration of compound in brain of rat after 1 hr of oral dose 10 mg/kg; format: ADME, organism-based; set-up: dose 10 mg/kg, route oral
Method in brief: (§2)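 Rats given a single peroral dose of 10 mg/kg. Plasma and cerebrum were sampled at 1, 3, 6 and 24 h. Concentrations were measured by LC/ESI-MS/MS using an internal standard. Detection limits were 1 ng/mL in plasma and 1.5 ng/g in brain. Tmax, Cmax, terminal half-life (lambda z) and predicted AUCinf were derived from the mean time-course levels.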

[5] = Concentration of compound in brain of rat after 3h of oral dose 10 mg/kg; format: ADME, organism-based; set-up: dose 10 mg/kg, route oral; method in brief: as §2
[6] = Concentration of compound in brain of rat after 6 hr of oral dose 10 mg/kg; format: ADME, organism-based; set-up: dose 10 mg/kg, route oral; method in brief: as §2
[7] = Peak plasma concentration in rats upon oral dose of 3 mg/kg; format: ADME, organism-based; set-up: dose 3 mg/kg, route oral; details: rat; method in brief: as §1
[8] = Peak plasma concentration in rats upon oral dose of 10 mg/kg; format: ADME, organism-based; set-up: dose 10 mg/kg, route oral; details: rat; method in brief: as §1
[9] = Peak plasma concentration in rats upon oral dose of 30 mg/kg; format: ADME, organism-based; set-up: dose 30 mg/kg, route oral; details: rat; method in brief: as §1
[10] = Peak plasma concentration in rat brain upon oral dose of 10 mg/kg; format: ADME, organism-based; set-up: dose 10 mg/kg, route oral; method in brief: as §2
[11] = Peak plasma concentration in rat plasma upon oral dose of 10 mg/kg; format: ADME, organism-based; set-up: dose 10 mg/kg, route oral; method in brief: as §2
[12] = Half-life in rat plasma upon oral dose of 10 mg/kg; format: ADME, organism-based; set-up: dose 10 mg/kg, route oral; method in brief: as §2
[13] = Concentration of compound in plasma of rat after 1 hr of oral dose 10 mg/kg; format: ADME, organism-based; set-up: dose 10 mg/kg, route oral; method in brief: as §2
[14] = Concentration of compound in plasma of rat after 3h of oral dose 10 mg/kg; format: ADME, organism-based; set-up: dose 10 mg/kg, route oral; method in brief: as §2
[15] = Concentration of compound in plasma of rat after 6 hr of oral dose 10 mg/kg; format: ADME, organism-based; set-up: dose 10 mg/kg, route oral; method in brief: as §2
[16] = target: Metabotropic glutamate receptor 3 (Rattus norvegicus, UniProt P31422); test: Binding affinity towards metabotropic glutamate receptor 3 of rat expressed in CHO cells was determined by using [3H]MGS-0008; format: cell-based
Chain of Metabotropic glutamate receptor 3 (P31422 whole entry): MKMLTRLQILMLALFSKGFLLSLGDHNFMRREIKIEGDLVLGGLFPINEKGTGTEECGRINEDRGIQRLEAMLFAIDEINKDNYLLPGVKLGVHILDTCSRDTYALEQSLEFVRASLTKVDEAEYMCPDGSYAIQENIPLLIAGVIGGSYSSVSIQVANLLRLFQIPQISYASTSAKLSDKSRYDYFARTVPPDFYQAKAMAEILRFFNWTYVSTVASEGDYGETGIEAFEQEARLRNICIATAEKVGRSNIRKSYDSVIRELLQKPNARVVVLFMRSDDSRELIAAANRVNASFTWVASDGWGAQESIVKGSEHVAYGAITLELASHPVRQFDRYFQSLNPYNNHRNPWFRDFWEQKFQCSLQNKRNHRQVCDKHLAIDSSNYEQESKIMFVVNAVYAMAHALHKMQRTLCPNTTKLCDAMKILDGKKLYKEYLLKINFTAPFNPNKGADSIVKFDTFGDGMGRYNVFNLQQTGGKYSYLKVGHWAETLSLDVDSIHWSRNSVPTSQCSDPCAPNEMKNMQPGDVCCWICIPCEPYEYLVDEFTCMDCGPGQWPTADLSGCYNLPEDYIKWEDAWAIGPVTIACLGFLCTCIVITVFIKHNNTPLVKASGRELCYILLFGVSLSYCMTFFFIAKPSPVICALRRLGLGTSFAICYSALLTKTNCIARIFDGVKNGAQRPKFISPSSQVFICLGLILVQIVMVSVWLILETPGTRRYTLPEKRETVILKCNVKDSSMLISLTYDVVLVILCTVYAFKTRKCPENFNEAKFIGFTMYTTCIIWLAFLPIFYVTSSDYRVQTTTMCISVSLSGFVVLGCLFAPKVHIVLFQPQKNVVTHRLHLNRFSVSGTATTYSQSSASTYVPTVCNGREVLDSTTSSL

[17] = Maximum time required to achieve peak plasma concentration upon oral dose of 3 mg/kg to rats; format: ADME, organism-based; set-up: dose 3 mg/kg, route oral; details: rat; method in brief: as §1
[18] = Maximum time required to achieve peak plasma concentration upon oral dose of 10 mg/kg to rats; format: ADME, organism-based; set-up: dose 10 mg/kg, route oral; details: rat; method in brief: as §1
[19] = Maximum time required to achieve peak plasma concentration upon oral dose of 30 mg/kg to rats; format: ADME, organism-based; set-up: dose 30 mg/kg, route oral; details: rat; method in brief: as §1
[20] = Maximum time required to achieve peak plasma concentration in rat brain upon oral dose of 10 mg/kg; format: ADME, organism-based; set-up: dose 10 mg/kg, route oral; method in brief: as §2
[21] = Maximum time required to achieve peak plasma concentration in rat plasma upon oral dose of 10 mg/kg; format: ADME, organism-based; set-up: dose 10 mg/kg, route oral; method in brief: as §2
[22] = Half-life in rat upon oral dose of 3 mg/kg; format: ADME, organism-based; set-up: dose 3 mg/kg, route oral; details: in vivo; method in brief: as §1
[23] = Half-life in rat upon oral dose of 10 mg/kg; format: ADME, organism-based; set-up: dose 10 mg/kg, route oral; details: in vivo; method in brief: as §1
[24] = target: T2, Metabotropic glutamate receptor 1 (Rattus norvegicus, UniProt P23385); test: Effective concentration for agonistic activity towards metabotropic glutamate receptor 1 of rat expressed in CHO cells; format: functional, cell-based
T2 sequence (P23385 whole entry): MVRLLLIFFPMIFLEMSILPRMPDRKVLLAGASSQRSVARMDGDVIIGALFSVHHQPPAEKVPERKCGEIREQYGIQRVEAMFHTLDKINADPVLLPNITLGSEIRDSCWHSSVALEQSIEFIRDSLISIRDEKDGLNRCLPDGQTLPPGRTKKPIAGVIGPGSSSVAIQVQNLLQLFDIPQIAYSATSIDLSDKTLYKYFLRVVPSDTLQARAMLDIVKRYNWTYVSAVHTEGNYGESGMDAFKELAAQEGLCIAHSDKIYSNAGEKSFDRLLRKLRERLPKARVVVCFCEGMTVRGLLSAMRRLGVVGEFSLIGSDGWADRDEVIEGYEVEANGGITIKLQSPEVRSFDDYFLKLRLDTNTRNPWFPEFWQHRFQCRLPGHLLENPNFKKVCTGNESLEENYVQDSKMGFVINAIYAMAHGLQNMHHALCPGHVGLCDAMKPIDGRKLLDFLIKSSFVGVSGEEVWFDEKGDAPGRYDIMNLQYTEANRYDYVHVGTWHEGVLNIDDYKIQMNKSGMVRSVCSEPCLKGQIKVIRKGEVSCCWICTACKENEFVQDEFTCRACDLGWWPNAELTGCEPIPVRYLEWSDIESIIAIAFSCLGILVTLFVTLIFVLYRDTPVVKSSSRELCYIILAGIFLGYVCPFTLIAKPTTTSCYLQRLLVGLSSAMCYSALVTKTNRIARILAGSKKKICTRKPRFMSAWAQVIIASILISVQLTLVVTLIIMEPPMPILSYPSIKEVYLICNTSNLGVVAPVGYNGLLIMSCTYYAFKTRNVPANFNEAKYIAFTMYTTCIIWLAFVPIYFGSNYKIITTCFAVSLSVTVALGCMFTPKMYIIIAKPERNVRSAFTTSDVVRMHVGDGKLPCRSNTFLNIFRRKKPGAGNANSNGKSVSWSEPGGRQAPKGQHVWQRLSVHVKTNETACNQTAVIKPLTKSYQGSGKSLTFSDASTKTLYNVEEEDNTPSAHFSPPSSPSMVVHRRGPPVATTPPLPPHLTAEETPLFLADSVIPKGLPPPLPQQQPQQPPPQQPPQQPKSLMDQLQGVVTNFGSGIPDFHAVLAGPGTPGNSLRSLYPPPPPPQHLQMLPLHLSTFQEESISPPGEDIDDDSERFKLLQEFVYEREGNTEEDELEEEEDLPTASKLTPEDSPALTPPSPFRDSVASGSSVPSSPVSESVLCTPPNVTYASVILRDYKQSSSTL

[25] = target: T3, Metabotropic glutamate receptor 5 (Rattus norvegicus, UniProt P31424); test: Effective concentration for agonistic activity towards metabotropic glutamate receptor 5 of rat expressed in CHO cells; format: functional, cell-based
T3 sequence (P31424 whole entry): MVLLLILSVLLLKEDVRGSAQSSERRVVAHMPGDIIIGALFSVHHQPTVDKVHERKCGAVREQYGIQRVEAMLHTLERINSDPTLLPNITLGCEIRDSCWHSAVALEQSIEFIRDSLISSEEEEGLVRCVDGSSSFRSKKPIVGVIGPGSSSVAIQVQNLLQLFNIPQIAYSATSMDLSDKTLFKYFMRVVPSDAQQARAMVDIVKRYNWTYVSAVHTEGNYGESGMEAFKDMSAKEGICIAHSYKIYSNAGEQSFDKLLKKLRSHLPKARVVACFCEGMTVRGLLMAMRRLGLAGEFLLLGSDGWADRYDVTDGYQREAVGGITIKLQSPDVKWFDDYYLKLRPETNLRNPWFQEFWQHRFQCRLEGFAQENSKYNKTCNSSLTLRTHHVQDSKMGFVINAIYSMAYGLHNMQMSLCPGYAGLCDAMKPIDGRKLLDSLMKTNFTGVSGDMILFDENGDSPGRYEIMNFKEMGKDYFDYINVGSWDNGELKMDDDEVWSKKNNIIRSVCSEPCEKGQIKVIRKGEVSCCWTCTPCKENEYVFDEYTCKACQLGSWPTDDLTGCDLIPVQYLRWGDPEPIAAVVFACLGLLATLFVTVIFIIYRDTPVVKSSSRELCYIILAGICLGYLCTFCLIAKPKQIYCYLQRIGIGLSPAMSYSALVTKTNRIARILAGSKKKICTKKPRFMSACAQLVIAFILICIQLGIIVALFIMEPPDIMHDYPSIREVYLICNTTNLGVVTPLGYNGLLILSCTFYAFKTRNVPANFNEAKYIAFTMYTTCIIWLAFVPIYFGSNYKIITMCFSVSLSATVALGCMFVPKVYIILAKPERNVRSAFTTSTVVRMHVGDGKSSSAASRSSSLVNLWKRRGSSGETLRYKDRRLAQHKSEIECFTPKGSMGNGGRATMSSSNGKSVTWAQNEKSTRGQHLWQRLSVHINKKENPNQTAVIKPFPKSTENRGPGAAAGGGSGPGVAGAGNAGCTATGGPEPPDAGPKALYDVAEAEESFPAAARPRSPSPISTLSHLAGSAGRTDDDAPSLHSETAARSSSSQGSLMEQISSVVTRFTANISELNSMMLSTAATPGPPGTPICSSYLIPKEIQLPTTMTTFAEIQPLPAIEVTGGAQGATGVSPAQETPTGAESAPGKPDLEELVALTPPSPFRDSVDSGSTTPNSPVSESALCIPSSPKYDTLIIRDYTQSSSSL

[26] = target: T4, Metabotropic glutamate receptor 6 (Rattus norvegicus, UniProt P35349); test: Effective concentration for agonistic activity towards metabotropic glutamate receptor 6 of rat expressed in CHO cells; format: functional, cell-based
T4 sequence (P35349 whole entry): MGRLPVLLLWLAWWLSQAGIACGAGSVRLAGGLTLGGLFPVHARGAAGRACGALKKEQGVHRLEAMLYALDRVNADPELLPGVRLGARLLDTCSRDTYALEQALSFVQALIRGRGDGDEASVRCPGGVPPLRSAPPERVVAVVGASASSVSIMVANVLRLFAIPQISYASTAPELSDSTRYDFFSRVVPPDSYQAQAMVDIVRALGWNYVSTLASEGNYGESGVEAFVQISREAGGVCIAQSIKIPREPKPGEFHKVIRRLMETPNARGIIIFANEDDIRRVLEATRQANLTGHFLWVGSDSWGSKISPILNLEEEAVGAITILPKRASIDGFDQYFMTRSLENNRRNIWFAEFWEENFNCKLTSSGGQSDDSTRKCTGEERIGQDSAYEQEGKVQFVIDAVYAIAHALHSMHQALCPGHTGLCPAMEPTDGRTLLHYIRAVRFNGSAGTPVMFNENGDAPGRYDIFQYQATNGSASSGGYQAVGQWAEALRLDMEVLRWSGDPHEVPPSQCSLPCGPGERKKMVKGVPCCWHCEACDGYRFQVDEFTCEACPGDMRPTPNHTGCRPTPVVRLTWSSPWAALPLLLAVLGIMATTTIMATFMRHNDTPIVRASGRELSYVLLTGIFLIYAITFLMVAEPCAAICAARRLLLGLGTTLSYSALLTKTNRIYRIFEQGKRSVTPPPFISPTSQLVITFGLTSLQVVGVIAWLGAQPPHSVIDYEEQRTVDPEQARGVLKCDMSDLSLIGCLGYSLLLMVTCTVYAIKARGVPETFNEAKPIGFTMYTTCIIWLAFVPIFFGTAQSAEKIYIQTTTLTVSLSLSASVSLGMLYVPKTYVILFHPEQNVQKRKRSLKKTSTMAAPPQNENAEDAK

[27] = target: T2, Metabotropic glutamate receptor 1; test: Concentration required to inhibit metabotropic glutamate receptor 1 activity of rat expressed in CHO cells; format: cell-based
[28] = target: Metabotropic glutamate receptor 4 (Rattus norvegicus, UniProt P31423); test: Concentration required to inhibit metabotropic glutamate receptor 4 activity of rat expressed in CHO cells; format: cell-based
[29] = target: T3, Metabotropic glutamate receptor 5; test: Concentration required to inhibit metabotropic glutamate receptor 5 activity of rat expressed in CHO cells; format: cell-based
[30] = target: T4, Metabotropic glutamate receptor 6; test: Concentration required to inhibit metabotropic glutamate receptor 6 activity of rat expressed in CHO cells; format: cell-based
[31] = target: Metabotropic glutamate receptor 7 (Rattus norvegicus, UniProt P35400); test: Binding affinity towards metabotropic glutamate receptor 7 of rat expressed in CHO cells was determined by using [3H]LY341495
[32] = target: T1, Metabotropic glutamate receptor 2; test: Concentration required to inhibit metabotropic glutamate receptor 2 activity of rat expressed in CHO cells; format: cell-based
[33] = Half-life in rat brain upon oral dose of 10 mg/kg; format: ADME, organism-based; set-up: dose 10 mg/kg, route oral; method in brief: as §2
[34] = Concentration of compound in brain of rat after 24 hr of oral dose 10 mg/kg; format: ADME, organism-based; set-up: dose 10 mg/kg, route oral; method in brief: as §2
[35] = Concentration of compound in plasma of rat after 24 hr of oral dose 10 mg/kg; format: ADME, organism-based; set-up: dose 10 mg/kg, route oral; method in brief: as §2

Structure (SMILES): N[C@]1(C(=O)O)[C@H]2[C@@H](C[C@H]1OCc1cccc(Br)c1)[C@]2(F)C(=O)O
- Ki [1]: 4.71 nM

Structure (SMILES): N[C@]1(C(=O)O)[C@H]2[C@@H](C[C@H]1OCc1cccc(C(F)(F)F)c1)[C@]2(F)C(=O)O
- Ki [1]: 5.72 nM

Structure (SMILES): N[C@]1(C(=O)O)[C@H]2[C@@H](C[C@H]1OCc1cc(Cl)c(Cl)c(Cl)c1)[C@]2(F)C(=O)O
- Ki [1]: 3.67 nM

Structure (SMILES): N[C@@]1(C(=O)O)[C@@H](OCc2ccc(Cl)c(Cl)c2)C[C@@H]2[C@H]1[C@@]2(F)C(=O)O
- Ki [1]: 17.1 nM

Structure (SMILES): N[C@]1(C(=O)O)[C@H]2[C@@H](C[C@H]1OCc1cc(Cl)ccc1Cl)[C@]2(F)C(=O)O
- Ki [1]: 11.8 nM

Structure (SMILES): COc1cccc(CO[C@@H]2C[C@@H]3[C@H]([C@]2(N)C(=O)O)[C@@]3(F)C(=O)O)c1
- Ki [1]: 5.92 nM

Structure (SMILES): N[C@]1(C(=O)O)[C@H]2[C@@H](C[C@H]1OC(c1ccc(Cl)cc1)c1ccc(Cl)cc1)[C@]2(F)C(=O)O
- Ki [1]: 3.75 nM

Structure (SMILES): N[C@]1(C(=O)O)[C@H]2[C@@H](C[C@H]1OCc1cccc(C(=O)O)c1)[C@]2(F)C(=O)O
- Ki [1]: 1.06 nM

Structure (SMILES): N[C@](CC1c2ccccc2Oc2ccccc21)(C(=O)O)[C@H]1C[C@@H]1C(=O)O
- EC50 [24]: > 100000 nM
- EC50 [25]: > 100000 nM
- EC50 [26]: > 100000 nM
- IC50 [27]: 8990 nM
- IC50 [28]: 2650 nM
- IC50 [29]: 11400 nM
- IC50 [30]: 1140 nM
- Ki [31]: 110 nM

Structure (SMILES): N[C@]1(C(=O)O)[C@H]2[C@@H](C[C@H]1OC(c1ccccc1)c1ccccc1)[C@]2(F)C(=O)O
- half-life [2]: 3.63 h
- EC50 [3]: > 100000 nM
- IC50 [32]: 24.4 nM
- concentration at 6 h [6]: 2.04 ng/mL
- Cmax [7]: 25 ng/mL
- Cmax [8]: 85.1 ng/mL
- Cmax [9]: 312 ng/mL
- Cmax [10]: 2.04 ng/mL
- Cmax [11]: 61.3 ng/mL
- half-life [33]: 9 h
- half-life [12]: 2.8 h
- concentration at 24 h [34]: 0.51 ng/mL
- concentration at 1 h [13]: 61.3 ng/mL
- concentration at 3 h [14]: 37.6 ng/mL
- concentration at 6 h [15]: 23.1 ng/mL
- concentration at 24 h [35]: 0.2 ng/mL
- Ki [1]: 2.58 nM
- Ki [16]: 3.93 nM
- Tmax [17]: 0.7 h
- Tmax [18]: 1.8 h
- Tmax [19]: 1 h
- Tmax [20]: 6 h
- Tmax [21]: 1 h
- half-life [22]: 1.62 h
- half-life [23]: 2.2 h

More lines, now with the values ahead:

- half-life [2]: 3.28 h
- EC50 [3]: > 100000 nM
- concentration at 1 h [4]: 2.51 ng/mL
- concentration at 3 h [5]: 3.66 ng/mL
- concentration at 6 h [6]: 3.39 ng/mL
- Cmax [7]: 76.6 ng/mL
- Cmax [8]: 272 ng/mL
- Cmax [9]: 651 ng/mL
- Cmax [10]: 3.66 ng/mL
- Cmax [11]: 225 ng/mL
- half-life [12]: 2.5 h
- concentration at 1 h [13]: 176 ng/mL
- concentration at 3 h [14]: 225 ng/mL
- concentration at 6 h [15]: 98.2 ng/mL
- Ki [1]: 3.17 nM
- Ki [16]: 4.77 nM
- Tmax [17]: 1.3 h
- Tmax [18]: 2.3 h
- Tmax [19]: 2.7 h
- Tmax [20]: 3 h
- Tmax [21]: 3 h
- half-life [22]: 1.67 h
- half-life [23]: 3.75 h
Structure (SMILES): N[C@]1(C(=O)O)[C@H]2[C@@H](C[C@H]1OCc1ccc(Cl)cc1)[C@]2(F)C(=O)O

- Ki [1]: 4.53 nM
Structure (SMILES): Cc1cccc(CO[C@@H]2C[C@@H]3[C@H]([C@]2(N)C(=O)O)[C@@]3(F)C(=O)O)c1

- Ki [1]: 7.02 nM
Structure (SMILES): N[C@]1(C(=O)O)[C@H]2[C@@H](C[C@H]1OCc1c(F)cccc1F)[C@]2(F)C(=O)O

- Ki [1]: 4.02 nM
Structure (SMILES): N[C@]1(C(=O)O)[C@H]2[C@@H](C[C@H]1OCc1ccc(Cl)c(F)c1)[C@]2(F)C(=O)O

- Ki [1]: 14.4 nM
Structure (SMILES): N[C@]1(C(=O)O)[C@H]2[C@@H](C[C@H]1OCc1cc(F)ccc1F)[C@]2(F)C(=O)O
